A short description of assay [1]: inhibitors of TNFa-induced NFkB p65 translocation, primary screen, imaging, HUVEC, MLSMR starter and 10KST1 sets (AID 438).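 For inhibition: signal is the nuclear over cytoplasmic p65 intensity ratio per well.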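 Note: compound added about 3h40 before a 20 min TNFalpha stimulation.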 To be noted: HUVEC TNFa-induced p65 nuclear translocation; cell count: measured here: nuclei count (cytotoxicity indicator), at 2.08 µM; inhibition: at 2 µM, stronger effect = higher value, 0% TNFa-plus-vehicle, 100% no-TNFa wells.
Assay [2] can be described thus: reduction of polyQ htt aggregates in cells – imaging, exon1htt(103Q)mCFP cells, high-content imaging, primary screen (AID 483;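 active = visual image review flags a hit and inhibition of aggregation exceeds 20%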;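 note: compound exposure lasted 3 days before fixation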;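 for nuclei count: percent of the per-plate median nuclei count of sample wells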). The note with it: exon1htt(103Q)mCFP cell line, aggregate imaging, at 2 µM; inhibition of aggregation: stronger effect = higher value; nuclei count: measured here: cell count, toxicity.
Assay [3] is described as follows: endothelial E-selectin expression blockers – imaging, HUVEC, immunofluorescence, MLSMR starter and 10KST1 sets, primary screen (AID 487;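 active = visually confirmed hit in the image check and inhibition above 20%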;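 for inhibition: signal is fraction of cell area covered by stained E-selectin grains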;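 for nuclei count: 100% = median nuclei count of all wells on the same plate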). The note with it: HUVEC TNFalpha-induced E-selectin immunofluorescence imaging, at 2 µM; inhibition: stronger effect = higher value; nuclei count: measured here: cell number, toxicity.
For assay [4], the target named is Voltage-gated potassium channel subunit beta-2 (Rattus norvegicus) (UniProt P62483). The assay can be described thus: inhibitors of rat Kvbeta2 reductase activity – biochemical, NADPH fluorescence, primary screen (AID 622;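 active = fluorescence slope higher than the sample average by over 3 SD, cut at about -0.22 in these data, passing the limit was not always enough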;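 note: slope of raw intensity against log time taken from 70 to 1610 s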). To be noted: recombinant KvBeta, 4-cyanobenzaldehyde reduction, at 10 µM, stronger effect = higher value.
For assay [5] the target is unchanged. The assay can be described thus: enhancers of rat Kvbeta2 NADPH turnover – biochemical, NADPH fluorescence, primary screen (AID 623;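 active = NADPH fluorescence slope more negative than the mean of all samples by about 3 SD, 99.7% confidence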;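 note: fluorescence intensity change per second fitted from 20 to 320 s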). The note with it: Recombinant KvBeta, NADPH fluorescence decrease slope, 10 min; at 10 µM; stronger effect = lower value.
In assay [6] the target is Alpha-2C adrenergic receptor (Homo sapiens) (UniProt P18825). The assay can be described thus: compounds altering alpha2C-coupled GIRK flux – cell-based, HEK293 alpha2C/GIRK1/2, thallium flux, primary screen (AID 624;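 active = fluorescence slope after compound addition differing from the mean of all screened samples at 99.7% confidence, in either direction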;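 note: slope of fluorescence ratio to pre-addition baseline per second over 15 to 24 s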). The note with it: thallium flux BTC fluorescence, at 10 µM, actives lie on both sides.
Assay [7] in a line: inhibitors of larval lipid processing in zebrafish, primary screen, whole organism, PED6 fluorescence, gall bladder and intestine (AID 686;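 active = a full or partial loss of lipid-probe fluorescence in the fish gall bladder, intestine or both, judged by eye; inactive = no fluorescence loss, or compound toxic to the fish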;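 note: larvae 5 to 7 days old with five fish per well; signal comes from phospholipase A2 cleavage of quenched PED6 carried via bile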). The note with it: Zebrafish larvae PED6 lipid processing, fluorescence scoring; screened at 20 µM (by protocol). The essentials:
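Incubation: overnight exposure of larvae to compound plus PED6 / Test system: live zebrafish larvae aged 5-7 days, whole organism / Amount: 5 larvae per well / Read-out basis: visual per-well fluorescence inhibition score / Signal: visual fluorescence microscopy scoring of gall bladder, gut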

Assay [8] can be described thus: blockers of RIG-like receptor reporter activation – cell-based, Sendai virus stimulus, luciferase, 10K MLSCN set, TLR/RLR signaling modifier project, primary screen (AID 602276;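 active = inhibition at or above 50% at 10 µM; inactive = inhibition below 50%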;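 note: firefly luciferase from ISG56 promoter only with Renilla not read in this screen; 0% = Sendai virus plus DMSO and 100% = medium plus DMSO without virus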). To be noted: HEK293 RL24 IRF3 luciferase reporter, at 10 µM, stronger effect = higher value. (In general: In a reporter assay the amount or activity of a reporter protein is the signal.)
Assay [9] in a line: TLR3 IRF3 reporter activation blockers – cell-based, poly I:C stimulus, luciferase, 10K MLSCN set, primary screen (AID 602277;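 active = inhibition of the reporter signal at or above 50%; inactive = inhibition below 50%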). To be noted: HEK293-TLR3 RL24 IRF3 luciferase reporter, at 10 µM, stronger effect = higher value.

The source of these data is PubChem BioAssay.

What is called inhibition is the relative decrease from the control value, in per cent.

Molecules are shown by their SMILES. Active and inactive are the calls of the source.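 Rule for the calls, unless noted: active = inhibition above 20% together with a positive visual image hit; inconclusive = visual image hit but inhibition not above 20%; inactive = no visual image hit.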

Voltage-gated potassium channel subunit beta-2 (Rattus norvegicus), sequence (P62483 whole entry, looked up): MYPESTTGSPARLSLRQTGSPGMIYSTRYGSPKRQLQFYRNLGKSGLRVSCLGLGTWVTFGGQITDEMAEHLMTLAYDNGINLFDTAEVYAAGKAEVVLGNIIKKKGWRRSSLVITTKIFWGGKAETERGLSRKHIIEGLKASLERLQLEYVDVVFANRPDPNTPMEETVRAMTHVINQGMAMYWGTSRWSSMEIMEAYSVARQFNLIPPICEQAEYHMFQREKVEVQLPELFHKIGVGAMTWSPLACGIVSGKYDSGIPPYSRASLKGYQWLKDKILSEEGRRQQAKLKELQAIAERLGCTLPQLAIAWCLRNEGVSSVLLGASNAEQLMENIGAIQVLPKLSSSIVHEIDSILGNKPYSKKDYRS
Alpha-2C adrenergic receptor (Homo sapiens), sequence (P18825 whole entry, looked up): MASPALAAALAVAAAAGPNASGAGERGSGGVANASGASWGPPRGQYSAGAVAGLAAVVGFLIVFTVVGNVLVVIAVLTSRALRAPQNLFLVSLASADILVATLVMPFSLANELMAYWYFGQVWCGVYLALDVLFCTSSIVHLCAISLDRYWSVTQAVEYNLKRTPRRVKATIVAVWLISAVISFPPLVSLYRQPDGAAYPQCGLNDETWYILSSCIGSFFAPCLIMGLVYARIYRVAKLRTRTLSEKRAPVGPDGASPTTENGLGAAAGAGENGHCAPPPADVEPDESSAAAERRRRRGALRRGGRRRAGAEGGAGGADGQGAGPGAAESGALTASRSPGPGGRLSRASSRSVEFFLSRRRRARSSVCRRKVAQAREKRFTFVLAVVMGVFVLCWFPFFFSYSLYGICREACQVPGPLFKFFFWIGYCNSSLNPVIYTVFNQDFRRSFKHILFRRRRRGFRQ

For the compound `COc1ccc(C)cc1-n1nnnc1SC/C(O)=C(\C#N)c1nc2ccccc2[nH]1`, in assay [1], the cell count stood at 614. Also, the inhibition was 5.1% (inactive) in assay [1], -42.5% (inactive) in [3], 15.6% (inactive) in assay [8] and 27% (inactive) in assay [9]. The inhibition of aggregation in assay [2] is -491% (inactive). Also, the values for the nuclei count in [2] and in assay [3] were 42.2% and 104%, respectively. The fluorescence slope in assay [4] was -0.431 (inactive). Besides, the NADPH fluorescence slope in assay [5] was -3.4e-05 (inactive). Also, in [6], the slope is 0.00627 (inactive). In addition, the outcome in [7] is “active; weak signal in gallbladder only”.
Turning to `C=C(C)Cn1c(CCCNC(=O)C(C)(C)C)nc2ccccc21`, in assay [1], the cell count was determined as 770. The inhibition in assay [1] is -19.6% (inactive); in [3], 14% (inactive); in assay [8] it was 6.04% (inactive); in [9], 98.2% (active). Besides, the inhibition of aggregation in assay [2] is -0.5% (inactive). The figures for the nuclei count in assay [2] and in assay [3] were 106% and 110%, respectively. The fluorescence slope in assay [4] was -0.397 (inactive). Moreover, the NADPH fluorescence slope in assay [5] was -3.4e-05 (inactive). In addition, the slope in [6] was 0.00533 (inactive). Moreover, the compound was classed as inactive in [7].
Consider `CCCNC(=O)c1cc(-c2ccco2)on1`, for which the cell count in assay [1] turned out to be 389. The inhibition is -3.9% (inactive) in assay [1], -11.4% (inactive) in assay [3], -19% (inactive) in [8] and -154% (inactive) in [9]. For the same compound, the inhibition of aggregation in assay [2] was -4.1% (inactive). Moreover, the nuclei count in [2] was determined as 88.7%; in [3], 98.4%. Besides, the fluorescence slope in assay [4] was -0.39 (inactive). In addition, in assay [5], the NADPH fluorescence slope is -4.2e-05 (inactive). Also, in [6], the slope is 0.0057 (inactive). Also, in assay [7], the compound was classed as inactive.
As for `COC(=O)Nc1sccc1C(=O)Nc1sccc1C(=O)OC`, the cell count in [1] turned out to be 330. The inhibition in assay [1] is -0.2% (inactive); in assay [3], 17.9% (inactive); in assay [8], 1.3% (inactive); in [9], -4.09% (inactive). Besides, the inhibition of aggregation in assay [2] was 23.3% (inactive). Also, the nuclei count turned out to be 96.8% in [2] and 95.9% in assay [3]. Moreover, the fluorescence slope in assay [4] is -0.431 (inactive). For the same compound, in assay [5], the NADPH fluorescence slope was -3.4e-05 (inactive). The slope in assay [6] was 0.00336 (inactive). Also, in [7], the result was inactive.
On to `Cc1cc(C(F)(F)F)c2c(C)nn(CCc3nn[nH]n3)c2n1`, for which the cell count in assay [1] was determined as 863. Further, the inhibition in [1] was 1.1% (inactive); in [3] it was -20% (inactive); in assay [8], -11.3% (inactive); in assay [9], -12.7% (inactive). Besides, the inhibition of aggregation in assay [2] was 11.9% (inactive). Moreover, the nuclei count is 112% in [2] and 117% in assay [3]. In [4], the fluorescence slope is -0.368 (inactive). The NADPH fluorescence slope in assay [5] was 1.8e-05 (inactive). Moreover, the slope in assay [6] is 0.00523 (inactive). Moreover, the call in assay [7] was inactive.
For the compound `COC(=O)c1ccc2c(=O)n(NC(C)=O)c(=S)[nH]c2c1`, in assay [1], the cell count turned out to be 627. Moreover, the inhibition in [1] was 8.7% (inactive); in assay [3], -73.1% (inactive); in [8], 2.98% (inactive); in assay [9] it was -0.555% (inactive). Further, the inhibition of aggregation in assay [2] was -5% (inactive). The nuclei count worked out at 108% in assay [2] and 114% in assay [3]. Moreover, the fluorescence slope in assay [4] was -0.367 (inactive). Further, in assay [5], the NADPH fluorescence slope is -6.6e-05 (inactive). Also, the slope in assay [6] is 0.00487 (inactive). Further, the outcome in [7] was inactive.
In the case of `COc1ccc(S(=O)(=O)Nc2ccccc2SC)cc1C`, the cell count in [1] was determined as 664. Further, the inhibition in [1] is -7.1% (inactive); in assay [3], -125% (inactive); in assay [8] it was 12.4% (inactive); in assay [9] it was 22.4% (inactive). The inhibition of aggregation in assay [2] is 12.2% (inactive). Also, the nuclei count in assay [2] worked out at 102%; in assay [3] it was 105%. Moreover, the fluorescence slope in [4] was -0.346 (inactive). In assay [5], the NADPH fluorescence slope is 1.3e-05 (inactive). Moreover, the slope in assay [6] was 0.00618 (inactive). Moreover, in assay [7], the compound was called inactive.
As for `CN/C=C1\C(=O)C(C)(C)Oc2ccc3ccc(=O)oc3c21`, in [1], the cell count stood at 544. The inhibition was -12.4% (inactive) in assay [1], -38.4% (inactive) in assay [3], 8.59% (inactive) in assay [8] and 8.49% (inactive) in assay [9]. Moreover, in assay [2], the inhibition of aggregation is -24.8% (inactive). The nuclei count in assay [2] turned out to be 101%; in [3], 129%. In addition, the fluorescence slope in [4] is -0.384 (inactive). Also, the NADPH fluorescence slope in [5] was -2.1e-05 (inactive). Further, the slope in assay [6] was 0.00506 (inactive). The result in [7] was inactive.
For `O=C(CSc1nnc(-c2ccc(Br)cc2)n1C1CCCCC1)N1CCCC1`, the cell count in assay [1] was 306. Further, the inhibition in assay [1] is -17.8% (inactive); in assay [3], 4.3% (inactive); in assay [8], -3.56% (inactive); in assay [9], -4.51% (inactive). Moreover, the inhibition of aggregation in assay [2] was 5.3% (inactive). Moreover, the nuclei count in assay [2] turned out to be 101%; in [3] it was 81.3%. In addition, the fluorescence slope in [4] is -0.371 (inactive). Besides, in assay [5], the NADPH fluorescence slope is 1.5e-05 (inactive). Also, the slope in assay [6] was 0.00599 (inactive). For the same compound, the compound was classed as inactive in assay [7].
For `COCCCN1C(=O)C(=O)/C(=C(/O)c2ccc(OC)cc2)C1c1ccc(O)c(OC)c1` (stereo not given), in [1], the cell count came to 499. Also, the inhibition in [1] was -14.9% (inactive); in assay [3], 25.3% (inactive); in [8] it was 4.25% (inactive); in assay [9], -6.14% (inactive). The inhibition of aggregation in [2] was -10% (inactive). For the same compound, the nuclei count was determined as 101% in [2] and 98.6% in assay [3]. Further, the fluorescence slope in assay [4] was -0.39 (inactive). Also, in assay [5], the NADPH fluorescence slope was -2.6e-05 (inactive). Moreover, in assay [6], the slope is 0.00521 (inactive). In assay [7], the result was inactive.
